Measurements: ChEMBL document CHEMBL4024779, “Novel Terminal Bipheny-Based Diapophytoene Desaturases (CrtN) Inhibitors as Anti-MRSA/VISR/LRSA Agents with Reduced hERG Activity” (J Med Chem, 2018)
Calls of active or inactive are those of the source. The rule behind the calls is not given here.

Key:
Liver = assay: (§1) Half life in human liver microsomes at 2 uM after 60 mins in presence of NADPH by LC-MS/MS method; type: ADME, microsome; conditions: microsomes, 1 h, 2 µM
[1] = AUC (0 to 24 hrs) in Sprague-Dawley rat at 5 mg/kg, iv administered as single dose by LC-MS/MS analysis; type: ADME, organism-based; parameters: dose 5 mg/kg, time < 24 hr, route intravenous; conditions: in vivo
[2] = AUC (0 to 24 hrs) in Sprague-Dawley rat at 10 mg/kg, po administered as single dose by LC-MS/MS analysis; type: ADME, organism-based; parameters: time < 24 hr, dose 10 mg/kg, route oral; conditions: in vivo
[3] = AUC (0 to infinity) in Sprague-Dawley rat at 10 mg/kg, po administered as single dose by LC-MS/MS analysis; type: ADME, organism-based; parameters: dose 10 mg/kg, route oral, time infinity; conditions: in vivo
[4] = Cmax in Sprague-Dawley rat at 5 mg/kg, iv administered as single dose by LC-MS/MS analysis; type: ADME, organism-based; parameters: dose 5 mg/kg, route intravenous; conditions: in vivo
[5] = Cmax in Sprague-Dawley rat at 10 mg/kg, ip administered as single dose by LC-MS/MS analysis; type: ADME, organism-based; parameters: dose 10 mg/kg, route intraperitoneal; conditions: in vivo
[6] = Tmax in Sprague-Dawley rat at 5 mg/kg, iv administered as single dose by LC-MS/MS analysis; type: ADME, organism-based; conditions: in vivo
[7] = Clearance in Sprague-Dawley rat at 5 mg/kg, iv administered as single dose by LC-MS/MS analysis; type: ADME, organism-based; conditions: in vivo
[8] = Half life in Sprague-Dawley rat at 10 mg/kg, ip administered as single dose by LC-MS/MS analysis; type: ADME, organism-based; conditions: in vivo
[9] = Oral bioavailability in Sprague-Dawley rat at 10 mg/kg administered as single dose by LC-MS/MS analysis; type: ADME, organism-based; conditions: in vivo
[10] = Oral bioavailability in mouse at 10 mg/kg administered as single dose by LC-MS/MS analysis; type: ADME, organism-based; conditions: in vivo
Staphylococcus aureus [11] = assay: In vivo anti-virulence activity against methicillin-resistant Staphylococcus aureus Mu50 infected in BALB/c mouse model assessed as reduction in bacterial load in kidneys at 0.05 mg bid for 3.5 days administered intraperitoneally 6 hrs post infection by serial dilution method; type: functional; parameters: scale not given: the % may be the effect or the level left
[12] = Inhibition of CrtN in methicillin-resistant Staphylococcus aureus NRS108 assessed as reduction in staphyloxanthin levels after 48 hrs by spectrophotometric method-based pigment inhibition assay
Staphylococcus aureus [13] = assay: In vivo anti-virulence activity against methicillin-resistant Staphylococcus aureus NF65Y infected in BALB/c mouse model assessed as reduction in bacterial load in heart at 0.1 mg bid for 3.5 days administered intraperitoneally 6 hrs post infection by serial dilution method relative to linezolid; type: functional, organism-based
How it was run: (§2)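 Mice infected retro-orbitally with S. aureus NF65Y (3.5 × 10^8 CFU) or XN108 (2.1 × 10^8 CFU). Test compound given i.p. b.i.d. starting 6 h post-infection. […] Log10 CFU per kidney and heart counted. Two-tailed Mann−Whitney test.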

Staphylococcus aureus [14] = assay: In vivo anti-virulence activity against methicillin-resistant Staphylococcus aureus NF65Y infected in BALB/c mouse model assessed as reduction in bacterial load in heart at 0.1 mg bid for 3.5 days administered intraperitoneally 6 hrs post infection by serial dilution method relative to vancomycin; type: functional, organism-based; how it was run: as §2
Staphylococcus aureus [15] = assay: In vivo anti-virulence activity against methicillin-resistant Staphylococcus aureus NF65Y infected in BALB/c mouse model assessed as reduction in bacterial load in kidney at 0.1 mg bid for 3.5 days administered intraperitoneally 6 hrs post infection by serial dilution method relative to vancomycin; type: functional, organism-based; how it was run: as §2
Staphylococcus aureus [16] = assay: In vivo anti-virulence activity against Staphylococcus aureus Newman infected in BALB/c mouse model assessed as reduction in bacterial load in kidney at 0.1 mg bid for 3.5 days administered orally 6 hrs post infection by serial dilution method relative to control; type: functional; parameters: scale not given: the % may be the effect or the level left
How it was run: (§3)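 Mice got 3.1 × 10^7 CFU S. aureus Newman by retro-orbital injection. Oral compound was given b.i.d. for 3.5 d, starting 6 h after infection. […] Log10 CFU was counted per kidney and per heart.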

Staphylococcus aureus [17] = assay: In vivo anti-virulence activity against Staphylococcus aureus Newman infected in BALB/c mouse model assessed as reduction in bacterial load in heart at 0.4 mg bid for 3.5 days administered orally 6 hrs post infection by serial dilution method relative to control; type: functional, organism-based; how it was run: as §3
Staphylococcus aureus [18] = assay: In vivo anti-virulence activity against Staphylococcus aureus Newman infected in BALB/c mouse model assessed as reduction in bacterial load in heart at 0.4 mg bid for 3.5 days administered orally 6 hrs post infection by serial dilution method relative to vancomycin; type: functional; parameters: scale not given: the % may be the effect or the level left; how it was run: as §3
Staphylococcus aureus [19] = assay: In vivo anti-virulence activity against Staphylococcus aureus Mu50 infected in BALB/c mouse model assessed as reduction in bacterial load in kidney at 0.2 mg bid for 3.5 days administered orally 6 hrs post infection by serial dilution method relative to control; type: functional, organism-based
How it was run: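 Mice were infected by retro-orbital injection with Mu50 (4.6 × 10^9 CFU) or NRS271 (3.5 × 10^8 CFU). Oral compound was given b.i.d. for 3.5 d, starting 6 h after infection. Log10 CFU was counted per kidney and per heart.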

[20] = biological target: T1, 4,4'-diapophytoene desaturase (4,4'-diaponeurosporene-forming) (Staphylococcus aureus (strain USA300)) (UniProt Q2FDU6); conditions: Staphylococcus aureus LAC, 1 uM
T1 sequence (whole entry): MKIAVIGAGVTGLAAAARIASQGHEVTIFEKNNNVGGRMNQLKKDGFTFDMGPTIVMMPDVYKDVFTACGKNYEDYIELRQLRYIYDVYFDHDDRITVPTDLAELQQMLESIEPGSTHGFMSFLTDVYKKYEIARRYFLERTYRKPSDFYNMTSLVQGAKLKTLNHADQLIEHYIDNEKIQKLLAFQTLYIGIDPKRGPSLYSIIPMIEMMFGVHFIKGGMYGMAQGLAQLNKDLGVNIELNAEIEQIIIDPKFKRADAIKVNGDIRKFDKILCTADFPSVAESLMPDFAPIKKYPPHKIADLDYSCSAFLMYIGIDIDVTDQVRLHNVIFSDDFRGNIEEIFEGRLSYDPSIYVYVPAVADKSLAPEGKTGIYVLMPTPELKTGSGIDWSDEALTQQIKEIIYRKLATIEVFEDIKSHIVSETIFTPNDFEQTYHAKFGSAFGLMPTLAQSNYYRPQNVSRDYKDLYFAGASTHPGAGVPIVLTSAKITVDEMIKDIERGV

[21] = biological target: Voltage-gated inwardly rectifying potassium channel KCNH2 (Homo sapiens, UniProt Q12809); assay: Inhibition of human ERG expressed in CHO cells at -80 mV holding potential after 3 mins by QPatch test; type: cell-based
[22] = as §1; type: ADME, microsome; conditions: liver microsomes

Voltage-gated inwardly rectifying potassium channel KCNH2, sequence (Q12809 whole entry): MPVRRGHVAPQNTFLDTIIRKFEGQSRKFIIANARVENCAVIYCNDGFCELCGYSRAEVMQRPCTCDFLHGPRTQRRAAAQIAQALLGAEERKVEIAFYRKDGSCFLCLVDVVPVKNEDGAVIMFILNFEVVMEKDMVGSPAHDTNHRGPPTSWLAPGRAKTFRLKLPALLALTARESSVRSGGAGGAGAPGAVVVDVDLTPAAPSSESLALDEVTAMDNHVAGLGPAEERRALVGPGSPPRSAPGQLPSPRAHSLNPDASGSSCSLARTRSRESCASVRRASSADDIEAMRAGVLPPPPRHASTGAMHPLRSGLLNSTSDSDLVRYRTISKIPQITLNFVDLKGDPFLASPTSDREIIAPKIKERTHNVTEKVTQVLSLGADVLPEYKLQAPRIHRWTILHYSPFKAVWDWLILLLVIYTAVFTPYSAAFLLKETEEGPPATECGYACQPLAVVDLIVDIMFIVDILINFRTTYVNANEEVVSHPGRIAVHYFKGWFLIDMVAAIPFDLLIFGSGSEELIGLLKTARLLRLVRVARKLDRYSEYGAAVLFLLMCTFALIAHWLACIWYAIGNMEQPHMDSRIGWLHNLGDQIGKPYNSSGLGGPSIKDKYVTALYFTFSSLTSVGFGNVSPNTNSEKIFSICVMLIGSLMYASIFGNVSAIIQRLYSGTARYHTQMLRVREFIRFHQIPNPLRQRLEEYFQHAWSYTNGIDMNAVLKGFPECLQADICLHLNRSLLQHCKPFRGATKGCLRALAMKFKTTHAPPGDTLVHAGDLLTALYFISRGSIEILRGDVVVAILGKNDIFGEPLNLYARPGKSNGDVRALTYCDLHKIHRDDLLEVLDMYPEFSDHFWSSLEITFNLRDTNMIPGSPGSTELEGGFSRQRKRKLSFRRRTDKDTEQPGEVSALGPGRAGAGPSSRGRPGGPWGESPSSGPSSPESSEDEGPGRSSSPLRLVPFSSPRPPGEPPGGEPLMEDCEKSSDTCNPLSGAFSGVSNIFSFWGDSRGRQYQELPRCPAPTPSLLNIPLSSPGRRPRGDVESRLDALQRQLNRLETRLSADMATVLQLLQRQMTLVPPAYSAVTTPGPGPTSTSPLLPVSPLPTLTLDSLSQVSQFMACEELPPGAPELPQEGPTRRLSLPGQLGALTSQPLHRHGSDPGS

CN(C/C=C/c1ccc(-c2ccccc2)cc1)Cc1coc2ccccc12.Cl
t1/2 (Liver): 50.7 min | AUC(0-t) at 24 h [1]: 2810 ng·h/mL | AUC(0-t) at 24 h [2]: 899 ng·h/mL | AUC(0-inf) [3]: 930 ng·h/mL | Cmax [4]: 4610 ng/mL | Cmax [5]: 130 µg/mL | Tmax [6]: 4.8 min | clearance [7]: 29.2 mL/min/kg | half-life [8]: 457 min | bioavailability [9]: 16.3% | bioavailability [10]: 83.8% | Activity (Staphylococcus aureus [11]): >91.8% | IC50 [12]: 5.6 nM | Activity (Staphylococcus aureus [13]): Active | Activity (Staphylococcus aureus [14]): Active | Activity (Staphylococcus aureus [15]): Active | Activity (Staphylococcus aureus [16]): 90% | Activity (Staphylococcus aureus [17]): inactive | Activity (Staphylococcus aureus [18]): >55.3% | Activity (Staphylococcus aureus [19]): Active | Survival [20]: 0.7%

CN(C/C=C/c1ccc(-c2ccccc2)cc1)Cc1cccc2cc[nH]c12.Cl
IC50 [21]: > 40 µM | half-life at 2 µM [22]: 93.7 min
